Laboratory results reported in ChEMBL document CHEMBL1145523, “Genetic targeting of the kinase activity of the Met receptor in cancer cells” (Proc Natl Acad Sci U S A, 2007).
Activity calls are given as the source filed them. No cut-off for these calls is given here.

Assays:
[1] = tested on: DLD-1; assay: Reduction of proliferation in human DLD1 KD2 cell carrying inactive MET kinase at 2.5 uM by ATP-based assay; format: functional
In short: (§1)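 Parental DLD1 and two independent MET-KD clones seeded at equal density in 96-well plates and given 2.5 μM inhibitor. Cell number measured as ATP-based luminescence (RLU). Mean of triplicates ± SD.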

[2] = tested on: DLD-1; assay: Inhibition of human MSK phosphorylation in DLD1 cells at 2.5 uM; format: cell-based
In short: (§2)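 Parental or MET-KD DLD1 cells held 16 h with or without 2.5 μM inhibitor, then lysed. Phosphorylation read on a human phospho-MAPK antibody array following the kit instructions. Dot signals quantified by densitometry and normalized to untreated WT DLD1 cells (set to 1). Significance by two-tailed Student's t test against WT untreated cells.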

[3] = tested on: DLD1 KD; assay: Inhibition of human MSK phosphorylation in DLD1 KD cells carrying inactive MET kinase at 2.5 uM; format: cell-based; in short: as §2
[4] = molecular target: T1, c-Jun N-terminal kinase, JNK (Homo sapiens) (UniProt P45983+P53779+P45984); assay: Inhibition of human JNK phosphorylation in DLD1 KD cells carrying kinase inactive MET at 2.5 uM; format: cell-based; in short: as §2
[5] = molecular target: Mitogen-activated protein kinase 14 (Homo sapiens) (UniProt Q16539); assay: Inhibition of human p38-alpha phosphorylation in DLD1 KD cells carrying inactive MET kinase at 2.5 uM; format: cell-based; in short: as §2
[6] = tested on: DLD1 KD; assay: Inhibition of human p70s6K phosphorylation in DLD1 KD cells carrying inactive MET kinase at 2.5 uM; format: cell-based; in short: as §2
[7] = tested on: DLD-1; assay: Reduction of proliferation in human DLD1 KD1 cell carrying inactive MET kinase at 2.5 uM by ATP-based assay; format: functional; in short: as §1
[8] = molecular target: T1, c-Jun N-terminal kinase, JNK (Homo sapiens); assay: Inhibition of human JNK phosphorylation in DLD1 cells at 2.5 uM; format: cell-based; conditions: DLD-1; in short: as §2
[9] = molecular target: Mitogen-activated protein kinase 14 (Homo sapiens) (UniProt Q16539); assay: Inhibition of human p38-alpha phosphorylation in DLD1 cells at 2.5 uM; format: cell-based; conditions: DLD-1; in short: as §2
[10] = tested on: DLD-1; assay: Reduction of proliferation in human DLD1 cells at 2.5 uM by ATP-based assay; format: functional, cell-based; in short: as §1
[11] = tested on: DLD-1; assay: Inhibition of human p70s6K phosphorylation in DLD1 cells at 2.5 uM; format: cell-based; in short: as §2

Mitogen-activated protein kinase 14 (Homo sapiens), sequence (Q16539 whole entry): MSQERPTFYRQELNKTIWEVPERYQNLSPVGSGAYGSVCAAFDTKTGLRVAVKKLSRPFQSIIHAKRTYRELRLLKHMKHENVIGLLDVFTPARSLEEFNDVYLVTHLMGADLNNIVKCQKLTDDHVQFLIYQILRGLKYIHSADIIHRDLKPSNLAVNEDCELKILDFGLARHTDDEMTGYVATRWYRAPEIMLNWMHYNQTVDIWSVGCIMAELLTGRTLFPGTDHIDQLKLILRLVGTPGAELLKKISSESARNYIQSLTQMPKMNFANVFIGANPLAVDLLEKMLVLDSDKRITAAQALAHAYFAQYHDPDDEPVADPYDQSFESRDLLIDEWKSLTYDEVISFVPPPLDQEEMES

Activity [4]: Active
Activity [5]: Active
Activity [8]: Active
Activity [9]: Active
SMILES: Cc1[nH]c(/C=C2\C(=O)Nc3ccc(S(=O)(=O)N(C)c4cccc(Cl)c4)cc32)c(C)c1C(=O)N1CCN(C)CC1
Activity [1]: Active
Activity [2]: Active
Activity [3]: Active
Activity [6]: Active
Activity [7]: Active
Activity [10]: Active
Activity [11]: Active
